Laboratory results taken from ChEMBL document CHEMBL3286209, “Synthesis and biological activities of novel pleuromutilin derivatives with a substituted thiadiazole moiety as potent drug-resistant bacteria inhibitors” (J Med Chem, 2014).
In brackets after ≈: the same amount, converted by molar mass.

Legend:
Type in all cases: functional
Streptococcus agalactiae [1] = assay: Antibacterial activity against Streptococcus agalactiae after 48 hrs by agar dilution method
Method in brief: (§1)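 Agar dilution per NCCLS on Mueller–Hinton agar; compound in DMSO/water, 2-fold serial dilutions in distilled water, 2 mL dilution mixed into 18 mL hot agar. Clinical isolates from blood slants, adjusted to about 10⁵−10⁶ cfu/mL in 0.90% saline; 10 μL spotted. Incubated 36.5 °C for 48 h; MIC = lowest concentration giving complete growth inhibition. Triplicate runs.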

Streptococcus agalactiae [2] = assay: Antibacterial activity against Streptococcus agalactiae at 160 ug/ml after 24 hrs by Oxford cup assay; conditions: read-out: IZ
Method in brief: (§2)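 Oxford cup diffusion: saline inoculum set by McFarland standard, spread on nutrient agar plates. […] Inhibition zone measured after 24 h at 37 °C; triplicate.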

Escherichia coli [3] = assay: Antibacterial activity against Escherichia coli at 320 ug/ml after 24 hrs by Oxford cup assay; conditions: read-out: IZ; method in brief: as §2
Escherichia coli [4] = assay: Antibacterial activity against Escherichia coli after 48 hrs by agar dilution method; method in brief: as §1
[5] = tested on: Staphylococcus epidermidis; assay: Antibacterial activity against methicillin-resistant Staphylococcus epidermidis at 320 ug/ml after 24 hrs by Oxford cup assay; conditions: read-out: IZ
Method in brief: (§3)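 Oxford cup diffusion using clinical isolates. Inocula are made in 0.9% saline to a McFarland standard and spread on nutrient agar. […] Inhibition zone diameter is measured after 24 h at 37 °C. Run in triplicate.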

[6] = tested on: Staphylococcus epidermidis; assay: Antibacterial activity against methicillin-resistant Staphylococcus epidermidis after 48 hrs by agar dilution method
Method in brief: (§4)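 Agar dilution per NCCLS using clinical isolates. Compound DMSO/water solutions are 2-fold serially diluted in water, then mixed 1:10 into hot Mueller–Hinton agar. Inocula come from blood slants, adjusted to about 10⁵−10⁶ cfu/mL in 0.90% saline, and spotted at 10 μL. Plates incubated at 36.5 °C for 48 h. MIC is the lowest concentration giving complete growth inhibition. Run in triplicate at pH 7.40.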

Staphylococcus aureus [7] = assay: Antibacterial activity against methicillin-resistant Staphylococcus aureus at 320 ug/ml after 24 hrs by Oxford cup assay; conditions: read-out: IZ; method in brief: as §3
Streptococcus agalactiae [8] = assay: Antibacterial activity against Streptococcus agalactiae at 320 ug/ml after 24 hrs by Oxford cup assay; conditions: read-out: IZ; method in brief: as §2
Staphylococcus aureus [9] = assay: Antibacterial activity against methicillin-resistant Staphylococcus aureus after 48 hrs by agar dilution method; method in brief: as §4
[10] = tested on: Staphylococcus epidermidis; assay: Antibacterial activity against methicillin-resistant Staphylococcus epidermidis at 160 ug/ml after 24 hrs by Oxford cup assay; conditions: read-out: IZ; method in brief: as §3
Escherichia coli [11] = assay: Antibacterial activity against Escherichia coli at 160 ug/ml after 24 hrs by Oxford cup assay; conditions: read-out: IZ; method in brief: as §2
Staphylococcus aureus [12] = assay: Antibacterial activity against methicillin-resistant Staphylococcus aureus at 160 ug/ml after 24 hrs by Oxford cup assay; conditions: read-out: IZ; method in brief: as §3

SMILES | MIC (Streptococcus agalactiae [1]) | zone of inhibition at 160 µg/mL (Streptococcus agalactiae [2]) | zone of inhibition at 320 µg/mL (Escherichia coli [3]) | MIC (Escherichia coli [4]) | zone of inhibition at 320 µg/mL [5] | MIC [6] | zone of inhibition at 320 µg/mL (Staphylococcus aureus [7]) | zone of inhibition at 320 µg/mL (Streptococcus agalactiae [8]) | MIC (Staphylococcus aureus [9]) | zone of inhibition at 160 µg/mL [10] | zone of inhibition at 160 µg/mL (Escherichia coli [11]) | zone of inhibition at 160 µg/mL (Staphylococcus aureus [12])
C=C[C@]1(C)C[C@@H](OC(=O)CSc2nnc(NC(=O)c3cccc(OC)c3)s2)[C@]2(C)[C@H](C)CC[C@]3(CCC(=O)[C@H]32)[C@@H](C)[C@@H]1O | 8 µg/mL (≈ 12.7 µM) | 11.7 mm | 10.9 mm | ≥ 64 µg/mL | 13.8 mm | 4 µg/mL (≈ 6.37 µM) | 13.1 mm | 12.8 mm | 8 µg/mL (≈ 12.7 µM) | 12.3 mm | 9.02 mm | 11.4 mm
C=C[C@]1(C)C[C@@H](OC(=O)CSc2nnc(NC(=O)CN(CC)CC)s2)[C@]2(C)[C@H](C)CC[C@]3(CCC(=O)[C@H]32)[C@@H](C)[C@@H]1O | 8 µg/mL (≈ 13.2 µM) | 10.4 mm | 10.2 mm | 64 µg/mL (≈ 105 µM) | 12.8 mm | 4 µg/mL (≈ 6.59 µM) | 12.3 mm | 12.7 mm | 8 µg/mL (≈ 13.2 µM) | 11.5 mm | 9.13 mm | 11 mm
C=C[C@]1(C)C[C@@H](OC(=O)CSc2nnc(NC(=O)CN3CCOCC3)s2)[C@]2(C)[C@H](C)CC[C@]3(CCC(=O)[C@H]32)[C@@H](C)[C@@H]1O | 4 µg/mL (≈ 6.44 µM) | 10.9 mm | 11.9 mm | ≥ 64 µg/mL | 10.8 mm | 8 µg/mL (≈ 12.9 µM) | 15.4 mm | 13.2 mm | 1 µg/mL (≈ 1.61 µM) | 0 mm | 0 mm | 13.4 mm
C=C[C@]1(C)C[C@@H](OC(=O)CSc2nnc(NC(=O)c3cccc(Cl)c3)s2)[C@]2(C)[C@H](C)CC[C@]3(CCC(=O)[C@H]32)[C@@H](C)[C@@H]1O | 2 µg/mL (≈ 3.16 µM) | 12.7 mm | 12.6 mm | 32 µg/mL (≈ 50.6 µM) | 15 mm | 2 µg/mL (≈ 3.16 µM) | 14.7 mm | 13.5 mm | 2 µg/mL (≈ 3.16 µM) | 12.9 mm | 11.7 mm | 13.4 mm
C=C[C@]1(C)C[C@@H](OC(=O)CSc2nnc(NC(=O)c3cccc(N)c3)s2)[C@]2(C)[C@H](C)CC[C@]3(CCC(=O)[C@H]32)[C@@H](C)[C@@H]1O | 0.25 µg/mL (≈ 0.408 µM) | 17.4 mm | 13.7 mm | 16 µg/mL (≈ 26.1 µM) | 17.8 mm | 0.5 µg/mL (≈ 0.816 µM) | 19.2 mm | 18.4 mm | 0.25 µg/mL (≈ 0.408 µM) | 16.1 mm | 12.7 mm | 17.5 mm
C=C[C@]1(C)C[C@@H](OC(=O)CSc2nnc(NC(=O)CN3CCCC3)s2)[C@]2(C)[C@H](C)CC[C@]3(CCC(=O)[C@H]32)[C@@H](C)[C@@H]1O | 2 µg/mL (≈ 3.31 µM) | 12.8 mm | 11.1 mm | 32 µg/mL (≈ 52.9 µM) | 12.8 mm | 4 µg/mL (≈ 6.61 µM) | 13.2 mm | 13.8 mm | 4 µg/mL (≈ 6.61 µM) | 10.5 mm | 9.86 mm | 13.1 mm
C=C[C@]1(C)C[C@@H](OC(=O)CSc2nnc(NC(=O)CN(C)C)s2)[C@]2(C)[C@H](C)CC[C@]3(CCC(=O)[C@H]32)[C@@H](C)[C@@H]1O | 2 µg/mL (≈ 3.46 µM) | 11.5 mm | 12 mm | 32 µg/mL (≈ 55.3 µM) | 16 mm | 2 µg/mL (≈ 3.46 µM) | 17.6 mm | 14.5 mm | 1 µg/mL (≈ 1.73 µM) | 14.3 mm | 10.1 mm | 15.4 mm
C=C[C@]1(C)C[C@@H](OC(=O)CSc2nnc(NC(=O)c3ccccc3Cl)s2)[C@]2(C)[C@H](C)CC[C@]3(CCC(=O)[C@H]32)[C@@H](C)[C@@H]1O | 2 µg/mL (≈ 3.16 µM) | 12.7 mm | 10.3 mm | ≥ 64 µg/mL | 12.6 mm | 8 µg/mL (≈ 12.7 µM) | 15 mm | 15.5 mm | 2 µg/mL (≈ 3.16 µM) | 11.9 mm | 0 mm | 12.2 mm
